Among the data in ChEMBL document CHEMBL4011643, “Triaryl Benzimidazoles as a New Class of Antibacterial Agents against Resistant Pathogenic Microorganisms” (J Med Chem, 2017) are MIC, inhibition and Time values, retold here.

The subject of test [1] is Enterococcus faecalis. In words: Antibacterial activity against vancomycin-resistant Enterococcus faecalis NCTC 12201 after 20 hrs by broth microdilution method. The test is classed as functional. Particulars: NCTC 12201, 20 h. In short, it runs like this: (§1)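 Broth microdilution in Tryptic Soy Broth; growth read as OD600 after 20 h. MIC taken as the lowest drug concentration giving OD600 below 0.1. Run in triplicate.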
In general terms: Dilution methods test growth across graded concentrations, often in twofold steps.

For a further test, the system named is Enterococcus faecium. Briefly: Antibacterial activity against vancomycin-resistant Enterococcus faecium NCTC 12204 after 20 hrs by broth microdilution method. It counts as functional. Particulars: NCTC 12204, 20 h. In short, it runs like this: as §1
For test [2], the system named is Enterococcus faecalis. Briefly: Antibacterial activity against vancomycin-sensitive Enterococcus faecalis NCTC 775 after 20 hrs by broth microdilution method. It counts as functional. Particulars: NCTC 775, 20 h. The procedure, abridged:
(§2)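 Broth microdilution in Tryptic Soy Broth, done in triplicate. Growth was read as OD600 after 20 h. MIC is the lowest drug concentration giving OD600 below 0.1.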

Test [3] concerns Staphylococcus aureus. Briefly: Antibacterial activity against methicillin-resistant Staphylococcus aureus EMRSA-15 after 20 hrs by broth microdilution method. The test is classed as functional. Conditions: EMRSA-15, 20 h. The procedure, abridged:
as §1

For test [4], the system named is Staphylococcus aureus. Briefly: Antibacterial activity against methicillin-resistant Staphylococcus aureus MRSA252 after 20 hrs by broth microdilution method. Particulars: MRSA252, 20 h. The test is classed as functional. In short, it runs like this:
as §1

For test [5], the system named is Staphylococcus aureus. In words: Antibacterial activity against methicillin-sensitive Staphylococcus aureus ATCC 9144 after 20 hrs by broth microdilution method. The test is classed as functional. Particulars: ATCC 9144, 20 h. The procedure, abridged:
as §2

Test [6] concerns Staphylococcus aureus. Briefly: Inhibition of Staphylococcus aureus DNA gyrase assessed as reduction in pNO1 supercoiling at 0.5 ug/mL by fluorescent dye-based assay. The procedure, abridged: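 Supercoiling plate assay run per the kit instructions. S. aureus gyrase was incubated with compound and plasmid pNO1. Negatively supercoiled plasmid was captured by a triplex-forming oligonucleotide, stained with a fluorescent dye and read by fluorescence (excitation 485 nm). Percent inhibition was reported.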

Test [7] concerns Staphylococcus aureus. In words: Bactericidal activity against methicillin-resistant Staphylococcus aureus EMRSA-15 assessed as time required to kill bacteria by >6 log10CFU/ml at 4 times MIC by Miles Misra dilution method. It counts as functional. The procedure, abridged: (§3)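 Flasks of TSB inoculated at ~10^6 cfu/mL, compound added at 4 × MIC, shaken at 200 rpm and 37 °C. Samples taken at 1, 2, 4, 6 and 24 h and plated by Miles Misra dilution for CFU/mL. Bactericidal means a loss of >3 log CFU/mL. Three independent repeats, error bars SD.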

The test system of test [8] is Enterococcus faecalis. Briefly: Bactericidal activity against vancomycin-resistant Enterococcus faecalis NCTC 12201 assessed as time required to kill bacteria by <3 log10CFU/ml at 4 times MIC by Miles Misra dilution method. The test is classed as functional. In short, it runs like this: as §3
The test system of test [9] is Staphylococcus aureus. In words: Bactericidal activity against methicillin-resistant Staphylococcus aureus EMRSA-15 assessed as time required to kill bacteria by 3 log10CFU/ml at 4 times MIC by Miles Misra dilution method. It counts as functional. In short, it runs like this:
as §3

One may read the MIC as the smallest concentration in the dilution series that meets the test's criterion for growth inhibition. Lower therefore signals a more susceptible organism. One may read the inhibition as the relative decrease from the control value, in per cent.

Take `C[C@H]1COc2c(N3CCN(C)CC3)c(F)cc3c(=O)c(C(=O)O)cn1c23.C[C@H]1COc2c(N3CCN(C)CC3)c(F)cc3c(=O)c(C(=O)O)cn1c23.O` [LEVOFLOXACIN]: the MIC in the test with Enterococcus faecalis [1] is 1 µg/mL; against Enterococcus faecium, 0.5 µg/mL; with Enterococcus faecalis [2], 1 µg/mL; against Staphylococcus aureus [3], 8 µg/mL; with Staphylococcus aureus [4], 8 µg/mL; in the test with Staphylococcus aureus [5] it was 0.12 µg/mL. For the same compound, in the test with Staphylococcus aureus [6], the inhibition is 57.9%. Moreover, the figures for the Time with Staphylococcus aureus [7], in the test on Enterococcus faecalis [8] and with Staphylococcus aureus [9] were 24 h, 24 h and 6 h, respectively.
